# Residue numbers refer to the chain shown, from its start.
# How the values were obtained:
# M9-ENL1 cells = assay: Cell viability of M9-ENL1 cells, Annexin V / 7-AAD flow cytometry; type: cell-based, human; conditions: 20 μM, 24 h
# [1] = system: AML04 primary AML specimen; assay: Cell viability of primary AML specimen AML04; type: cell-based; conditions: Homo sapiens, read-out: AML04 LC50
# Outline: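 Primary AML samples came from consenting donors. Live mononuclear cells were isolated on a Ficoll-Paque density gradient and cryopreserved, with 40–70% viability after thawing. Cells were kept at 37 °C, humidified, 5% CO2.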
# heme oxygenase 1 (HO-1) = assay: Induction of heme oxygenase 1 in primary AML specimens; type: cell-based, human; conditions: compared to vehicle-only control
# P450BM3 variant V-F10 = target: T1, P450BM3 variant V-F10 (Priestia megaterium, UniProt P14779, A181T/A185V/A198V/A291V/E253G/F206C/F82V/F88A/H237Q/L354V/P143S/R256S/S227R/T176I/V79F); assay: Heme spin shift binding of MCL to P450 variant V-F10; parameters: species or system Bacillus megaterium
# T1 sequence (P14779 1-1049 V79F/F82V/F88A/P143S/T176I/A181T/A185V/A198V/F206C/S227R/H237Q/E253G/R256S/A291V/L354V): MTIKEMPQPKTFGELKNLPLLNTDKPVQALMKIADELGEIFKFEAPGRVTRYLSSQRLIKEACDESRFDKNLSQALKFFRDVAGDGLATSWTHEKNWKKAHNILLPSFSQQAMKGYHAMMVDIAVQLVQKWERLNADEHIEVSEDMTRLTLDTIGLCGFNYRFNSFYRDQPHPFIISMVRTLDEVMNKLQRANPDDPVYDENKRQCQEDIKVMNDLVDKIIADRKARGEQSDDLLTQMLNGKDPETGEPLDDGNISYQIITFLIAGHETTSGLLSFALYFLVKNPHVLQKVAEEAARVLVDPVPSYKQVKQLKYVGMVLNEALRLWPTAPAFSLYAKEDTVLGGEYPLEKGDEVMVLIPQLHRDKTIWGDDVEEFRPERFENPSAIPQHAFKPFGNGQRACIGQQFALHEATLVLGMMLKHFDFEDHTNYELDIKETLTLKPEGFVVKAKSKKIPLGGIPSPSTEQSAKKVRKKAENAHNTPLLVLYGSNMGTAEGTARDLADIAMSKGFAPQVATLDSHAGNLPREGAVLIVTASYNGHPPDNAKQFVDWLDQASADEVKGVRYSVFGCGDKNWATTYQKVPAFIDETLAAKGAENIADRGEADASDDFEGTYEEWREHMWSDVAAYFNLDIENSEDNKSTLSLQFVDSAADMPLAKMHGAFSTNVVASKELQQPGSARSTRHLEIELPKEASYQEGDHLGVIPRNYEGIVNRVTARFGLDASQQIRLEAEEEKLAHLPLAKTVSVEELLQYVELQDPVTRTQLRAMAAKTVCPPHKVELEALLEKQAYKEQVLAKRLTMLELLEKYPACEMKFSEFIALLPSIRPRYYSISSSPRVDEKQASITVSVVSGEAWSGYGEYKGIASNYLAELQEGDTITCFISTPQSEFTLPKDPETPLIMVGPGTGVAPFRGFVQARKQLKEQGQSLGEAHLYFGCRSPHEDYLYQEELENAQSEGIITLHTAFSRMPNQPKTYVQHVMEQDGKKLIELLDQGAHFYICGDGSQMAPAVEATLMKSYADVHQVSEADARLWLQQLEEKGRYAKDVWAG
# Outline: (§1)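 Purified P450 (3 μM) in 50 mM potassium phosphate, pH 8.0, titrated with test compound (5–2000 μM) from a 50 mM ethanol stock. A difference spectrum (350–500 nm) was taken at each step. Absorbance change at 390/420 nm (high/low spin) was plotted against concentration, with KD from a nonlinear 1:1 binding fit. At least triplicate, room temperature.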
# [2] = target: T2, P450BM3 variant V-H10(A87I) (Priestia megaterium, UniProt P14779, A181T/A185V/A198V/A291V/E253G/F206C/F88I/H237Q/L354V/P143S/R256S/S227R/T176I/V79N); assay: Heme spin shift binding of MCL to P450 variant V-H10; parameters: species or system Bacillus megaterium
# T2 sequence (P14779 1-1049 V79N/F88I/P143S/T176I/A181T/A185V/A198V/F206C/S227R/H237Q/E253G/R256S/A291V/L354V): T1 sequence (P14779 1-1049 V79F/F82V/F88A/P143S/T176I/A181T/A185V/A198V/F206C/S227R/H237Q/E253G/R256S/A291V/L354V) with F79N, V82F, A88I
# Outline: as §1
smiles,measurement,setting,value
"C=C1C(=O)O[C@H]2[C@H]1CCC(C)=C1CC[C@@](C)(O)[C@@H]12 [MCL, micheliolide]",reduction in cell viability,M9-ENL1 cells,50%
same,CC50,[1],22.1 µM
same,induction of heme oxygenase 1 (HO-1),heme oxygenase 1 (HO-1),Dose-dependent induction
same,Kd,P450BM3 variant V-F10,88 ± 18 µM
same,Kd,[2],1250 ± 54 µM
